The EternaBench riboswitch data

Test system: MS2 coat protein
Experiment: apparent Kd, MS2 coat protein; higher = weaker binding; RNA-MaP array; FMN 200 µM where present
Procedure, shortened: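 Apparent Kd: the median of filtered binding-curve fits from single clusters. Designs were transcribed on Illumina sequencing-chip clusters by stalled E. coli RNA polymerase and titrated with SNAP-549-labelled MS2 coat protein from 0.7 or 1.5 nM, doubling to 3 µM, in 100 mM Tris-HCl pH 7.5, 80 mM KCl, 4 mM MgCl2, BSA, DTT, yeast tRNA and Tween-20. Each series ran without and then with constant ligand, and green signal was normalised to red-channel RNA signal and control-cluster median Fmax.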

[1] = designed as: OFF switch for flavin mononucleotide, no ligand
[2] = ligand present: flavin mononucleotide, designed as: OFF switch for flavin mononucleotide
[3] = designed as: ON switch for flavin mononucleotide, no ligand
[4] = ligand present: flavin mononucleotide, designed as: ON switch for flavin mononucleotide

Sequence	apparent Kd [1] [nM]	apparent Kd [2] [nM]	apparent Kd [3] [nM]	apparent Kd [4] [nM]
CGCCUGGGAGGAUAUCCAAUAUAUGACAUGAGGAUCACCCAUGUUUCCACUCGUACCUCCGGAGAAGGCCCUGCGU	22.2	23.5		
AAACAUGUCCGAGGAUAUCUGGAAACAUUUCCAAGAGAAGGCGGACAUGAGGAUCACCCAUGUCUCUCCUCAUCACAUCCAAGU	9.27	79.3		
UGGUCAUCAUCAGGAUAUUAACGUGGGCUACAUUAAGAAGGGAUAGUGGGAGAGGAAGUGAAACAUGAGGAUCACCCAUGUUGU			13.5	11.3
UUUCAGCUCACAUGAGGAUCACCCAUGUCGGUUCGCCCGGACAGAAGGCACCCAUGACAAUGCGGUGAGGAUAUGUCAGCAAGG			193	19.3
AAGCGAAAGCUAAAAUAUCUAUCAGAGGAUAUUUAUGAUACAUGAGGAUCACCCAUGUGGCACUGGGAGAAGGCUGAUAGAUAA			11.6	6.15
UAAAUCGGAGGAUAUACAUGAGGAUCACCCAUGUAAUCGCGUUGGCAUCGGUGGGUUAGUAGAAGGCUGUAAAU	30.5	45.3		
AACAGUAGAGGAUAUACAUGAGGAUCACCCAUGUGAUAUUUACGUGGCGUACCACGAAGUAGAAGGCUACUGGA	30.7	265		
GUUAAGAACUAAGGAUAUUGAAUACAUAUGUUUAACAUGAGGAUCACCCAUGUGGGUUGCGGUGUCGAGAAGGUAGAAUAAUAG			201	195
GGUACUCAAAGAGUACUUGGUCGAACAUGAGGAUCACCCAUGUAGGAUAUGCGAAGCAAGAAGUAGCAGAAGGGCAUGUGCAGC	17.7	16.1		
GGGUCCAUCGGAGGAUAUCAUGUAAAUACAUGAGGAUCACCCAUGUCGAUGGAGACAUCGGAGAUUGAGAAGGCCGAUGUACCG			209	10.5
GGUCUGAGAGGAUAUACAUGAAAAAAAAAAGUAAGAUCCCUACAUGAGGAUCACCCAUGUAGAAGGCUCUGAUA	33.8	33.9		
UGGUAGUCAGGAUAUACGAACAUGUCGCCAGAUGUCAAGGUACAUGAGGAUCACCCAUGUAGAAGGGACUAGAA	44.5	48.2		
GUGUAGUCAGGAUAUACAUAGGAAGAGAAGAGAAGAUAAGUACAUGAGGAUCACCCAUGUAGAAGGGACAGUGU	30.6	29.6		
GCCAUCGCAUGAGGAUAUGCUCCGGUUUCCGGAGCAGAAGGCAUGUCACAAGACAUGAGGAUCACCCAUGUAGUUAAGAUGGCA			185	8.88
AGCAUGUUUGGGUAACCUGGCACAUGAGGAUCACCCAUGUGACAGGAUAUCGACGUAGAUGGCGACGAGAAGGGUCCGAUGGGU	5.78	7.01		
GGACGUCACAUGAACAUGAGGAUCACCCAUGUGAAAACACAUGAGGAUAUGGAUCCUAAUUGGAUCCAGAAGGCAUGGACGUCC			476	27.2
AUGCUCAUAGGAUAUAGAUUGAUUCACAUGAGGAUCACCCAUGUAAACUCUACUUUUUAACUAGAAGGAUGUUUUU	24.7	23.5		
UACAGACAUGAGGAUCACCCAUGUGAGGAUAUCGAUAACAAUAAAAUAAUAUAAACAACGAGAAGGCACAGCAU	57.4	73		
GUACGCUCAGGAUAUCAAGGGCUGUACAUGAGGAUCACCCAUGUUAUCUUGGUGUCAGCGUGAGAAGGGAGGGAAA	26	32.7		
AUAUCUUGUCAAGGAUAUGUUGUAUUGAUCUGAAAACAUGAGGAUCACCCAUGUAUACGGUGGGAACAGAAGGUGAAUGUAGAA	532	674		
CGCAAGUAUACAUGAGGAUCACCCAUGUCAGAAAGGGUAAUCAGAAGGUACUAUUAGAGAAAGAGUAAGGAUAUGAAAUUUGCG			747	125
GUAGCCGACCAGAAGGGUGACAUGAGGAUCACCCAUGUAGAUGUGUUCCCGCUUGGGAGCCGUCCACAGGAUAUGGUUGGUUAU			54.1	38.3
UGUGCGUAUGUGAGGAUAUGCUGGUCCUUGGCUCGGCAGAAGGCACAUGAGGAUCACCCAUGUGGUGUCGUACG	75.5	199		
AAUUGACACGUAGGAUAUCGAUCUAAAUUAACUCGAGAAGGACGUACAUGAGGAUCACCCAUGUUUAAUGGAGUAGAUAUGUUG	121	398		
AACGCGUCAGGAUAUAGCGUAAUUUAGGUAGUACGACCAUACUAGAAGGGACAUGAGGAUCACCCAUGUGGGUA	212	118		
CGUGAAGGCUGGCCGAUAUAGUCGAGAAGGGUCCACAUGAGGAUCACCCAUGUGAGCCUUGGUGGACAGGAUAUCGAUGGCCGU	46.7	15.2		
UAUAAAAUUAUAGGAUAUCGAUAUCAAAGAUAUCGAGAAGGGUGAAUAUAAUAUUAUCUGUACAUGAGGAUCACCCAUGUUUAU			276	87.2
GUCGUGUGAGGAUAUGAUUUUUCGGCGGGAUUGCGACUGCUUCAGAAGGCACAUGAGGAUCACCCAUGUUUGUC	10.6	21.2		

Sequence	apparent Kd [1] [nM]	apparent Kd [2] [nM]	apparent Kd [3] [nM]	apparent Kd [4] [nM]
CGUCCACAUGAGGAUCACCCAUGUGAGGAUAUCCAUACCCACAACCAAUACACAUUAUGGAGAAGGCACACACA	20.2	19.9		
CCAUCUUGUCGAGGAUAUAUUAACAUGACAUGAGACACAUGAGGAUCACCCAUGUAUGUUGUUGUAUAGAAGGCGACUACAUGA			50.4	51.2
GGAGAACAUGAGGAUCACCCAUGUGAGAGGGAUGUAGGAUAUGUGAGGAGUAAAGGAGGGACAGAAGGACAGAGAU			45.8	43.8
CAGCGAUAGCUGAACAAUCUAUCUGAGGAUAUUCAGAAUAAACAUGAGGAUCACCCAUGUAAUUGGGAGAAGGCAGAUAGAUUG			9.19	5.48
AAUUAGGUCACAGGAUAUACAACAUCCAUUGCUGUAGAAGGGUGUCACAAUCAUAUCUGACAUGAGGAUCACCCAUGUUUCCAC			85.8	33.3
GCAUGGUAUGAGAAGGCAUAAUUUAUCUAACAACAUGAUUACAUGAGGAUCACCCAUGUUUCCAAUGAGGAUAUCAUACCGUGC	7.83	7.12		
CAUAUGGUAACAGGAUAUAUGAGUCCUACAUGAGGAUCACCCAUGUAGGUGAUCUAACGAGAUUAGUAGAAGGGUUACCAUAUG			18.2	8.98
GUAGUGUAGUGAGGAUAUACGAGAUCGAUAGAUCGGCGAUCCAAUUAUACAUGAGGAUCACCCAUGUAGAAGGCACUUCACUAC	10.1	59.2		
UUUAUAUUCAGAGGAUAUUAAUGUUGUAUAAUAUAAGAAGGCUGUUUGUUUUGUAAAGUUAUUAUACAUGAGGAUCACCCAUGU			20.6	16.9
UAAAAGGAAGGAUAUACACUUCAAAACCUCAUGUGACUUUCACAUGAGGAUCACCCAUGUAGAAGGUCCAAGGC	24	33.9		
AUCUUGAGAGGAUAUACAUGAGGAUCACCCAUGUUGCUAACACCAUGAGCUCAUUUACGUAGAAGGCUCAUCCG	17.7	17.2		
AAACGACGUCAGAAGGCCGAUGGAUUUGACCACGGAGGAUAUGACAUGAGGAUCACCCAUGUGGUGCUUCUAACCCGCUGGGCC	501	69.7		
UCAAUUGCGUAGGAUAUACGGGCGCAGGCUAGAGUAGAAGGACGCACAUGAGGAUCACCCAUGUGGGUACCGAU	17.7	114		
UGUAAUGCUAUUGCAGAGGUUUAGAAGGAUAUACAUCGACAUGACCGUACAUGAGGAUCACCCAUGUAGAAGGUCUAACUUCGU	5.61	5.55		
AUGCUAGUGUGAGGAUAUUAACAUGAGGAUCACCCAUGUUGGAAGUACAUGACAUGAGGUACAUUUAAGAAGGUACAUUAGCAU	69	77.1		
AAGUUAUUAGGAUAUACUUGUGCGAACCAAACGUUGAUAUUACAUGAGGAUCACCCAUGUAGAAGGAAUAAAAA	35.7	25.1		
GUAAUUUAUAGAGGAUAUUGACAUGAGGAUCACCCAUGUAUUUGGGAGUGUUCACUGAAUUCUUACGAGAAGGCUAUAAAAUAC	307	213		
AGUAGUUCAGGAUAUGAUGUAUGUUACAUGAGGAUCACCCAUGUAGGUCCUUGAAUUGUAUCAGAAGGGAAUAUCU	258	281		
GUCAGCUCGUGAGGAUAUACAACACUGCUUCGGCAGUGUAUCAAGAUCACAUGAGGAUCACCCAUGUAGAAGGCACGAGCUGAU	13.2	234		
GCGAUUUUGUAAGGAUAUACUCUGUGAUGAAGAGUAGAAGGUACUUACAUGAGGAUCACCCAUGUUUAACGAGAUACUAAUCGU			42.1	21.2
CACAAGAAAGUCGAAGGUUGAAGUAGAAGGACAACAACAUGACAUGAGGAUCACCCAUGUGCCAUGUAGGAUAUGCUUUAAUCG	9.14	8.28		
CCGGAAGUACAGGAUAUCGUAUCGGAUACGAUACGAGAAGGGUAUACAUGAGGAUCACCCAUGUGUCCUACCGG	29.3	31.5		
AUUUAGUGAGGAUAUGUGGCUUCGAUCGUGAGAUCGAGGCUACAGAAGGCACAUGAGGAUCACCCAUGUUCCUC	37.6	498		
GCCAUCGCAUGAGGAUAUGCUCCGGUUUCCGGAGCAGAAGGUAUGUCAUAAGACAUGAGGAUCACCCAUGUAGGUAAGAUGGCA			221	31.3
GUAGCUAUCGGAGGAUAUUCAUAUCGGAAACGGACAUGAGGAUCACCCAUGUGGCGAAAGCCUUGGGAGAAGGCCGAUAGCUAC			144	9.42
CCAUAAAUGAUCCAUUUUUACUACAUGAGGAUCACCCAUGUGCAGGAUAUCGUGAAAGUUAAAUACGAGAAGGGCAAGAACUGC	218	230		
GACACUAUGUUUGUCAGAUAGAGAGAGGAUAUGGGUUAUGAGACAUGAGGAUCACCCAUGUUUAUUCAGAAGGCUCGAGUACGA			90.9	11.8
